Source: paper PMC5438482 (Journal of Alzheimer's Disease, 2017)

Assays:
MC65 cells [1] = assay: Cellular ROS assay with CM-H2DCFDA in MC65 cells; format: cell-based; details: CM-H2DCFDA fluorescence, TC- condition, n = 7-8
Outline: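 MC65 cells kept in 1 μg/mL tetracycline were washed extensively and plated at 2.5×10^4 cells/well in serum-free, phenol-red-free Opti-MEM without tetracycline. For ROS, cells were PBS-washed, loaded with CM-H2DCFDA and incubated 40 min. Random fluorescence photomicrographs were taken per condition, and intensity was quantified by image analysis, blinded to investigator.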

MC65 cells [2] = details: cited from earlier work
[3] = comparison CNS drug; no reference given; cited from earlier work

Row | Structure (SMILES) | ROS production of MC65 cells (MC65 cells [1]) | MC65 cell death (MC65 cells [2]) | Log Doct [3]
1 | Cc1c(C)c2c(c(C)c1O)CC[C@@](C)(CCC[C@H](C)CCC[C@H](C)CCCC(C)C)O2 [α-tocopherol] | reduced | blocked | 
2 | CN(C)CCC(c1ccc(Cl)cc1)c1ccccn1 (stereo not drawn) [chlorpheniramine] |  |  | 1.25
